Bioassay records deposited in PubChem BioAssay by several laboratories.
Most compounds without a hit are left out; they make up all but 2.6% or so of the library.
SENP8 block-1: inhibitors of human SENP8 protease | Q96LD8 | purified SENP8, Z-RLRGG-aminoluciferin cleavage, luminescence | inhibition, % at 10 µM | 330,000 compounds, 1.2% hits; in the data active = inhibition above about 50%
Target sequence (Q96LD8 whole entry, looked up): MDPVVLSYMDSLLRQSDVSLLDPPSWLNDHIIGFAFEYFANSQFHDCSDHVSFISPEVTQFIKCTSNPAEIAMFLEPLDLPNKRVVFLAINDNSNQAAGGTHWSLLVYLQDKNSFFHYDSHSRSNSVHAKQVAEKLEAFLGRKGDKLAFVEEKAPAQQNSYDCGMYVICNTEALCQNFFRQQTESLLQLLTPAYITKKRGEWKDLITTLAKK
SENP1 inh: blocks the human SENP1 SUMO protease catalytic domain. Q9P0U3. recombinant SENP1 catalytic domain, CyPet-SUMO1-YPet FRET cleavage. inhibition, % at 10 µM. 360,000 compounds, 0.21% hits. AID 624204;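 active = inhibition at least 30% at 10 µM, raw YFP signal under a set limit, fluorescence ratio 0.5 to 1.5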
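Compound: 10 µM single point, 0.5% DMSO; Test system: hSENP1 catalytic domain, recombinant; Timing: 50 min reaction at room temperature; Technique: FRET, CFP and YFP emission; Control set: no-enzyme wells low, DMSO-plus-enzyme wells high control.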
Platelet DG rel: platelet dense granule release activity | AID 1663 | 300,000 compounds, 0.22% hits | human platelet-rich plasma, SFLLRN dense granule ATP release, luminescence | inhibition, %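 (compounds screened at 7.5 µM in platelet-rich plasma)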;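 active = mean replicate score, as percent of positive control, at or above 50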
SENP8 block-2: SENP8 (human) protease inhibition | recombinant SENP8, Nedd8 substrate fluorescence | 360,000 compounds, 0.64% hits | Q96LD8 | inhibition, % at 20 µM; in the data active = inhibition mostly above about 40%, no sharp cut-off; inactive = mostly below about 27%
SENP6 block: inhibitors of human SENP6 protease; Recombinant SENP6 catalytic domain, aminoluciferin luminescence; Q9GZR1; 330,000 compounds, 1.8% hits; inhibition, % at 10 µM; AID 2599;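 active = inhibition above about 50% at the single tested dose, limit read from the data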
Target sequence (Q9GZR1 628-1112 limits assumed): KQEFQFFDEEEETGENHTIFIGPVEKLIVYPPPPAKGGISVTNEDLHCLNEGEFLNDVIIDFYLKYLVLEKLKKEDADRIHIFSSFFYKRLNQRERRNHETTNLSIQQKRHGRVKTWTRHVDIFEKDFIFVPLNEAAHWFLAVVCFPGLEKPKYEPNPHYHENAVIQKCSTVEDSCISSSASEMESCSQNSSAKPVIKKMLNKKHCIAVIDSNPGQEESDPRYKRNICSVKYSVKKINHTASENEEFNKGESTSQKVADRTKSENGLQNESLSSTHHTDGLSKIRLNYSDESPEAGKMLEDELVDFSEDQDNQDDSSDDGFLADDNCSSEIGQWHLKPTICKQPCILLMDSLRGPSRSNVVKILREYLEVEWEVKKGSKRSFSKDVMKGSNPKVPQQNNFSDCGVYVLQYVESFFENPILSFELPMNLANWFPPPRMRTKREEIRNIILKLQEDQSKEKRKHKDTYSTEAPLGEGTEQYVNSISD
SENP7 block: blocks the human protease SENP7; Q9BQF6; recombinant SENP7, Z-RLRGG-aminoluciferin luminescence, 40 min; inhibition, % at 5 µM; 330,000 compounds, 1.5% hits; AID 434973;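 active = inhibition above about 50% at the single test dose, limit read from the data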
Of the large screens only hits and unclear results are named; the others gave an inactive call.

CCN1C(=O)c2cccc3c(S(=O)(=O)N4CCNCC4)ccc1c23	none (no result: Platelet DG rel)
COc1ccc(CNc2nc3ccccc3n2C)c(OC)c1	SENP8 block-1 60, SENP7 block 61
CCCS(=O)(=O)NC(=O)C1(C)CCN1C(=O)Cc1ccc(Cl)cc1Cl (stereo unspecified)	none (no result: SENP8 block-1, Platelet DG rel, SENP6 block, SENP7 block)
Nc1nc(SCC(=O)NCCc2ccccc2)[nH]c(=O)c1-c1ccccc1	none (no result: SENP1 inh, SENP8 block-2)
CC(=O)N1CCc2cc(N=NC3=C(O)CCCC3=O)ccc21	SENP1 inh 46.9
COc1ccc(NC2CCCN(C(=O)c3cccc(C)n3)C2)cc1OC (stereo unspecified)	none
Cc1cc(-c2ccc(N=Nc3c(S(=O)(=O)O)cc4cc(S(=O)(=O)O)cc(N)c4c3O)c(C)c2)ccc1N=Nc1c(S(=O)(=O)O)cc2cc(S(=O)(=O)O)cc(N)c2c1O	SENP8 block-1 72.2 (no result: SENP1 inh, Platelet DG rel, SENP8 block-2)
Cc1ccc(N=Nc2c(C)[nH]n(C(N)=S)c2=O)cc1	SENP8 block-1 74, SENP6 block 79, SENP7 block 63
O=C(O)C1CCC(N2C(=O)c3cccc([N+](=O)[O-])c3C2=O)CC1 (stereo unspecified)	none
CCc1[nH]nc(C(=O)N/N=C/c2ccncc2)c1C	none
O=C1CSC(c2cn(-c3ccccc3)nc2-c2ccc3c(c2)OCCO3)N1CCN1CCOCC1 (stereo unspecified)	Platelet DG rel 55
COc1ccc2ccccc2c1C1CC(=O)N2CN(Cc3ccco3)CSC2=C1C#N (stereo unspecified)	SENP8 block-2 45.4
Nc1cc(N)c(OCC(F)(F)F)cc1OCC(F)(F)F	SENP1 inh 32.0, SENP8 block-2 85.3
CCCCC1CC2=C(C(=O)OC(C)(C)O2)C(c2ccc(F)cc2)O1 (stereo unspecified)	none (no result: SENP8 block-1, Platelet DG rel, SENP6 block, SENP7 block)
CCOC(=O)/C(C#N)=C/c1cc2ccccc2nc1Cl	none
Cc1cc(C(=O)N/N=C/c2cc(N=Nc3ccccc3)ccc2O)n[nH]1	SENP8 block-2 41 (no result: SENP8 block-1, SENP6 block, SENP7 block)
COc1ccc(CN2CCCC2C(=O)Nc2ccc(OC)c(OC)c2)cc1OC (stereo unspecified)	SENP7 block 64
COc1ccc(NS(=O)(=O)c2cccc3ccccc23)cc1	none
CC1=NNC(=O)C1C(c1cccc(O)c1)C(C#N)C#N (stereo unspecified)	none
Cc1ccc(C(=O)N2CCNC(=O)C2CC(=O)Nc2ccccc2)cc1 (stereo unspecified)	none
COC1=C(Br)C(=O)c2nc(C)ccc2C1=O	SENP8 block-2 86 (no result: SENP8 block-1, Platelet DG rel, SENP6 block, SENP7 block)
Cc1nc(C)c(C(=O)OCC(=O)NCc2ccccc2Cl)s1	none (no result: Platelet DG rel)
Cc1cc(C)n2nc(-c3ccc(F)cc3)nc2n1	none
Cc1cc2c(=Cc3ccc(N(C)C)cc3)c3ccccc3n2[n+]1C	SENP1 inh 41, SENP8 block-2 43 (no result: SENP8 block-1, Platelet DG rel, SENP6 block, SENP7 block)
CCOC(=O)c1cccc(NC(=O)Cn2c(CC(=O)N3CCCC3)nc3ccccc32)c1	SENP6 block 76 (no result: SENP1 inh, SENP8 block-2)
O=C1CCCC2=C1Sc1ccccc1N2	SENP1 inh 52
Cc1cccc(-c2cc3c(N=O)c4ccccc4c-3n[nH]2)c1	SENP6 block 96.2, SENP7 block 99.5
COc1ccc(CCNC(=O)c2cc(S(=O)(=O)N3CCOCC3)cn2C)cc1OC	Platelet DG rel 50.8
CCC(Cc1ccccc1)NS(=O)(=O)c1c(C)nc2sccn2c1=O (stereo unspecified)	Platelet DG rel 58
CC1(C)CC(=O)C/C(=N/Nc2nc3ccccc3s2)C1	none
O=C(NC(=S)Nc1ccc2c(c1)C(=O)c1ccccc1C2=O)c1ccc(F)cc1	SENP8 block-1 52, SENP6 block 78, SENP7 block 64 (no result: SENP1 inh, SENP8 block-2)
Cc1c(NC(=O)COc2ccc(C(C)C)cc2)c(=O)n(-c2ccccc2)n1C	none
Oc1ccc(Cl)c(CN2CCN(c3ncc(Cc4ccccc4)cn3)CC2)c1	none (no result: SENP8 block-1, Platelet DG rel, SENP6 block, SENP7 block)
CC1CC1C(=O)N1CCN(S(=O)(=O)c2cc(C(F)(F)F)cc(C(F)(F)F)c2)CC1 (stereo unspecified)	none (no result: Platelet DG rel)
CC(=O)N1CCc2cc(S(=O)(=O)CCC(=O)NCCc3ccccc3)ccc21	none
COc1ccc(NC(=O)C2=Cc3cccc(OC)c3OC2)cc1	none
COc1ccc(C(=O)/C=C/c2ccc(N3CCCCC3)c([N+](=O)[O-])c2)c(OC)c1	SENP8 block-2 41 (no result: SENP8 block-1, SENP6 block, SENP7 block)
CCOC(=O)C1CCN(c2c(NCCCN(CC)c3ccccc3)c(=O)c2=O)CC1	none
COc1ccc(NS(=O)(=O)c2ccc(NC(=S)NC(=O)c3cccc(F)c3)cc2)nn1	SENP8 block-1 85, SENP6 block 92, SENP7 block 80
Cc1ccc(CCN2CC(C(=O)NC3CCC(C)CC3)CC2=O)cc1 (stereo unspecified)	none (no result: SENP8 block-1, Platelet DG rel, SENP6 block, SENP7 block)
O=C(O)c1ccccc1NS(=O)(=O)c1ccc(N/N=C/c2cccc(O)c2O)c([N+](=O)[O-])c1	SENP8 block-2 39 (no result: SENP8 block-1, Platelet DG rel, SENP6 block, SENP7 block)
COc1ccc(-c2nc3ccccc3n2Cc2ccccc2)cc1	none
CC(C)c1ccc(S(=O)(=O)/N=C2\C=C(NS(=O)(=O)c3ccccc3)C(=O)c3ccccc32)cc1	SENP8 block-2 62 (no result: SENP8 block-1, SENP6 block, SENP7 block)
C(=N\N(c1ccccc1)c1ccccc1)/c1ccc2c(c1)OCO2	none
O=C(c1ccc(Cl)cc1)C1CCCN(Cc2ccc(Oc3ncccn3)cc2)C1 (stereo unspecified)	Platelet DG rel 52.1
COc1ccc(C(=O)c2coc(-c3ccccc3C(=O)O)c2C(=O)O)cc1	none
CC1=C(C(=O)c2ccccc2)C(c2ccc(N3CCOCC3)cc2)NC(=O)N1 (stereo unspecified)	SENP1 inh 74.0
CCC(=O)Nc1ccc(NC(=O)c2cccc(OC)c2)nc1	none
COc1ccc(N2CCN(C(=O)/C=C/[C@H]3O[C@@H](n4ccc(=O)[nH]c4=O)[C@H](O)[C@@H]3O)CC2)cc1	none (no result: SENP8 block-1, Platelet DG rel, SENP6 block, SENP7 block)
CC1Nc2ncnc(N3CCN(c4ccccc4)CC3)c2N(Cc2ccc(Br)cc2)C1=O (stereo unspecified)	none
O=c1[nH][nH]c2c(N=Cc3ccccc3O)ccc(F)c12	SENP8 block-2 47 (no result: SENP8 block-1, Platelet DG rel, SENP6 block, SENP7 block)
CC(C)CC(=O)Nc1cccc(NC(=O)c2ccccc2Cl)c1	Platelet DG rel 92.0
O=[N+]([O-])c1ccccc1-c1ccc(C(=S)N2CCCCC2)o1	SENP6 block 52
CCOc1ccc(OCc2ccc(C(=O)NCc3cccnc3)o2)cc1	Platelet DG rel 69.7
CCOC(=O)c1c(NC(=O)CN2CCN(c3cccc(Cl)c3)CC2)sc(C)c1C	none (no result: SENP8 block-1, Platelet DG rel, SENP6 block, SENP7 block)
Cc1ccc(C(=O)c2coc3c2C(=O)C(=O)c2ccccc2-3)cc1	SENP8 block-2 55.9
CCC(C)NC(=O)c1cc2c(=O)[nH]c3ccc(C)cc3c2s1 (stereo unspecified)	none
O=C(O)CCCCCCC1C(=O)NC(=O)N1CCC(O)C1CCCCC1 (stereo unspecified)	Platelet DG rel 88
C=CCN1C(=O)/C(=C\C=C2\N(C)c3ccccc3C2(C)C)SC1=S	SENP8 block-2 56
CCC(=O)Nc1cc(C)c(NC(=O)c2ccco2)cn1	none
Nc1ncnc2c1ncn2[C@@H]1O[C@H](CO)[C@@H](O)[C@H]1O	Platelet DG rel 81
CC(=O)C1=C(c2ccccc2)NC(=O)NC1c1cccs1 (stereo unspecified)	none
O=C(COC(=O)c1cccc2c1C(=O)c1ccccc1C2=O)NC1CCCCC1	none
Cc1cccc2nc(COc3ccc(-c4ccccc4)cc3)cn12	SENP8 block-1 92, SENP6 block 94, SENP7 block 95 (no result: SENP1 inh, SENP8 block-2)
Cc1cccc(N=Cc2cc3c(cc2[N+](=O)[O-])OCO3)c1	none
COc1cc2c(cc1OC)-c1cc(Nc3ccccc3C)nc(=O)n1CC2	Platelet DG rel 93
